Source: article PMC4123212 (Chemistry & biology, 2014)

Columns and labels:
[1] = molecular target: GFP-tagged Erk2^WT in HEK293 cells (Rattus norvegicus, UniProt P63086); experiment: In-cell activation inhibition, EGF-stimulated HEK293 cells; type: cell-based; conditions: 2 at 100-1000 nM, SB203580 1000 nM, immunoblot
Method in brief: (§1)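 Low-passage HEK293 transiently transfected with GFP-Erk2 plasmid, split next day into 96-well format, serum-starved 24 h. Test compound added for 1 h at 37 °C (final 1% DMSO), then human EGF 50 ng/mL for 5 min at 37 °C. DMSO controls with and without EGF. Cells lysed by boiling in SDS loading buffer; SDS-PAGE, immunoblot for GFP and ppErk.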

[2] = molecular target: T1, Erk2^WT (Rattus norvegicus, UniProt P63086); experiment: DUSP6 activation inhibition; type: biochemical; conditions: inhibitor 5 µM, 4-MUP turnover
Method in brief: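 DUSP6 (140 nM) added for 1 h at RT, then 4-MUP (250 µM). Fluorescence read at Ex/Em 355/460 nm after 2 h at RT; Erk2-free wells used as background.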

[3] = test system: Erk2^DS1 (Q103T/C164L); conditions: ref Hari et al., 2013; cited from earlier work
[4] = molecular target: T2, Erk2^DS1 (Rattus norvegicus, UniProt P63086, C164L/Q103T); experiment: Activation inhibition assay; type: biochemical; conditions: Erk2^DS1, PhosTag-acrylamide PAGE
Method in brief: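 This run uses the MOPS/MgCl2 activation setup (ATP 5 µM, 30 min compound preincubation at RT) but with tenfold more MEK2. Reactions were stopped in SDS loading buffer without EDTA. Erk2 phospho-forms were resolved by SDS-PAGE in gels containing 50 µM PhosTag-acrylamide and 100 µM MnCl2.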

[5] = molecular target: T1, Erk2^WT; experiment: Activation inhibition assay; type: biochemical; conditions: ELISA
[6] = molecular target: Erk2^DS2 (Q103A/C164L) (Rattus norvegicus, UniProt P63086, C164L/Q103A); conditions: ref Hari et al., 2013; cited from earlier work
[7] = molecular target: phospho-Erk2^WT (Rattus norvegicus, UniProt P63086); experiment: Phosphatase inhibition: DUSP6-mediated dephosphorylation; type: biochemical; conditions: ELISA
[8] = molecular target: T1, Erk2^WT; conditions: Ki values reported previously, ref Hari et al., 2013; cited from earlier work
[9] = molecular target: GFP-tagged Erk2^DS1 in HEK293 cells (Rattus norvegicus, UniProt P63086, C164L/Q103T); experiment: In-cell activation inhibition, EGF-stimulated HEK293 cells; type: cell-based; conditions: 2 at 100-1000 nM, SB203580 1000 nM, immunoblot
Method in brief: as §1

[10] = molecular target: phospho-Erk2^DS2 (Rattus norvegicus, UniProt P63086, C164L/Q103A); experiment: Phosphatase inhibition: DUSP6-mediated dephosphorylation; type: biochemical; conditions: phospho-Erk2^DS2, relative to apo enzyme, ELISA
[11] = molecular target: T2, Erk2^DS1; experiment: Activation inhibition assay; type: biochemical; conditions: Erk2^DS1, ATP 5 µM, bis-phosphorylated Erk2 by ELISA
Method in brief: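 Erk2 variant preincubated 30 min at RT with ATP (5 µM) and titrated test compound (2% DMSO) in 50 mM MOPS pH 7.4, 10 mM MgCl2, 1 mM DTT, 0.001% Tween 20, 0.1 mg/mL BSA. MEK2 then added and incubated at RT; enzyme levels and times set by linearity. Quenched with 20 mM EDTA, plate-bound overnight at 4 °C, then anti-phospho-Erk2/HRP ELISA. EC50 from nonlinear regression; triplicates.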

C[S+]([O-])c1ccc(-c2nc(-c3ccncc3)c(-c3ccc(F)cc3)[nH]2)cc1 (centres unmarked) [SB203580]
Cellular Erk2 activation upon EGF stimulation [1]: not affected | Effect on Erk2-mediated activation of DUSP6 [2]: none of these ligands affected | Sensitivity of drug sensitive Erk2 mutant to inhibitor [3]: highly sensitive | Formation of bis-phosphorylated Erk2 (MEK2) [4]: comparable levels of bis-phosphorylation | Decrease in the amount of activation loop phosphorylated Erk2 (MEK2) [5]: neither 2 nor SB203580 lead to a significant decrease | Sensitivity of drug sensitive Erk2 mutant to inhibitor [6]: highly sensitive | Effect on DUSP6-mediated dephosphorylation [7]: none of the inhibitors affected | Inhibition of wild type Erk2 [8]: very weakly inhibited | Cellular Erk2 activation upon EGF stimulation [9]: had no effect | Effect on DUSP6-mediated dephosphorylation of the TxY motif [10]: enhanced the phosphatase activity of DUSP6 | Inhibition of dual phosphorylation of Erk2's activation loop by MEK2 [11]: only a minimal effect
